The values that follow come from publication PMC3080470 (Biopharmaceutics & drug disposition, 2011).

The conditions of data set [1]: cited from earlier work.
The conditions of data set [2]: cited from earlier work. This is another data set of the same source.
Data set [3] relates to sandwich-cultured human hepatocytes. To be noted: cited from earlier work.
The conditions of data set [4]: adult; well-stirred model, fu 0.004, QH 21 ml/min/kg; ref Yanni et al. [8]; cited from earlier work.
Data set [5] is described as follows: Micafungin serum fraction unbound by equilibrium dialysis. Type of data set: in vitro ADME. The following applies: human, pH 7.4. The essentials:
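Serum from neonates (23–40 wk gestation, postnatal 1–52 days, 0.6–3.5 kg; n=6) or adults (n=6) spiked with 10 μM test compound. Dialysed against an equal volume of 100 mM sodium phosphate, pH 7.4, for 4.5 hr at 37°C with 100 rpm shaking. Both sides quantified by HPLC-fluorescence (ex 273/em 464 nm) with diclofenac internal standard and matrix-matched calibration. fu = buffer/serum concentration.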
(In general: In equilibrium dialysis free small molecules cross a membrane that holds back macromolecules.)

Setting [6] is: human adult, ref Yanni et al. [8].

Where two headings read alike, the source gives them in different places. Marks after values point to notes of the source that are not given here. Numbered stars: 1 amine (or outer) side, 2 acyl side, 3 side chain; on linkers, the order of the positions; unused ones are H or OH. Bridge positions count the residues as written; N and C are the ends. Square brackets hold non-standard residues; d marks the D form. Peptide text beside a SMILES is read from it. * marks the point of attachment. hTyr(3S-OH,4S-OH,3'-OSO3H) = N[C@H](C(=O)O)[C@H](O)[C@@H](O)c1ccc(O)c(OS(=O)(=O)O)c1; Orn(4R-OH,5R-OH) = O=C([C@H](C[C@@H](O)[C@@H](O)N[*:3])N[*:1])[*:2]; Pro(3S-OH,4S-Me) = C[C@H]1CN[C@H](C(=O)O)[C@H]1O; X1 = CCCCCOc1ccc(-c2cc(-c3ccc(C(=O)*)cc3)no2)cc1; Gln(3R-OH) = NC(=O)C[C@@H](O)[C@H](N)C(=O)O; Hyp = O=C(O)[C@@H]1C[C@@H](O)CN1

One may read the fraction unbound as free concentration divided by total concentration. High values mean weak binding, low ones extensive binding. On to `CCCCCOc1ccc(-c2cc(-c3ccc(C(=O)N[C@H]4C[C@@H](O)[C@@H](O)NC(=O)[C@@H]5[C@@H](O)[C@@H](C)CN5C(=O)[C@H]([C@H](O)CC(N)=O)NC(=O)[C@H]([C@H](O)[C@@H](O)c5ccc(O)c(OS(=O)(=O)O)c5)NC(=O)[C@@H]5C[C@@H](O)CN5C(=O)[C@H]([C@@H](C)O)NC4=O)cc3)no2)cc1` [Micafungin] (X1-[Orn(4R-OH,5R-OH)]T[Hyp][hTyr(3S-OH,4S-OH,3'-OSO3H)][Gln(3R-OH)][Pro(3S-OH,4S-Me)]; lactam 1-C), for which, in data set [1] (setting [6]), the “Observed Biliary Cl” value is 0.160 mL/min/kg and the “Observed Plasma Cl” value was 0.229 mL/min/kg. In addition, in data set [1] (human neonate, ref Heresi et al. [5]), the “Observed Plasma Cl” value is 0.622 ^# ml/min/kg. The “share of plasma clearance that occurs via biliary elimination of the parent drug” value in data set [1] (pharmacokinetic studies with 14C-micafungin) was “approximately 90%”. Also, in data set [2] (in humans and animals), the plasma protein binding is listed as > 99%. The “binding to plasma proteins” value in data set [2] (stated in abstract, no reference given) is > 99.5%. Also, the “Intrinsic Biliary Cl” value in data set [3] (adult, sandwich-cultured human hepatocytes, B-CLEAR, ref Yanni et al. [8]) was 14 ± 9 µL/min/mg. The “Intrinsic Accumulation Cl” value in data set [3] (adult, sandwich-cultured human hepatocytes, ref Yanni et al. [8]) is 24 ± 2 µL/min/mg. For the same compound, the “In vitro intrinsic accumulation Cl” value in data set [3] (sandwich-cultured human hepatocytes from adult liver donors, no albumin) was 23.5 ± 1.6 µL/min/mg. Further, in data set [4], the “Calculated Biliary Cl” value is 0.101 ± 0.062 mL/min/kg and the “Calculated Plasma Cl” value is 0.175 ± 0.012 mL/min/kg. The same compound gave a fraction unbound at 4.5 hr, 10 μM in data set [5] (serum from adults) of 0.004. This compound gave a fraction unbound at 4.5 hr, 10 μM in data set [5] (serum from neonates) of 0.033.
With Caspofungin, in data set [1] (human), the “clearance in neonates (< 3 months) compared to older children (2-11y)” value was “significantly lower”. Further, in data set [2], the “unbound fraction in blood” value is reported as “about 3.5%”.
